# Measurements of several laboratories.
# Compare with care: the assays were run in different laboratories.
# Target: Serine/threonine-protein kinase SBK1 (SBK1, Homo sapiens, UniProt Q52WX2)
SMILES,read-out,technique,tested at,remaining binding [%]
CCC(=O)N[C@H]1CC[C@@H](C(=O)N(C)c2ccc(-c3nc4ccccc4o3)cc2)C1,cell-free assay,competition with immobilised ligand,1 µM,94
C[C@@H](c1ccc(-n2cnc3c(N)ncnc32)cc1)N1CCc2nn(C)c(Cc3ccccc3)c2C1=O,binding,competition with immobilised ligand,0.1 µM,69
CN(C)CC#Cc1ccc(OCCCc2sc(N3CCc4cccc(C(=O)Nc5nc6ccccc6s5)c4C3)nc2C(=O)O)c(F)c1,cell-free assay,competition with immobilised ligand,1 µM,100
Nc1ncc2c(n1)-c1c([nH]c3ccc(C#CC4CC4)cc13)CCCC2,binding,competition with immobilised ligand,1 µM,100
CO[C@@H](C)c1c(Nc2ccc([C@H](N(C)C(=O)C3CCS(=O)(=O)CC3)C(F)(F)F)cc2)cnc2cc(Cl)nn12,cell-free assay,competition with immobilised ligand,1 µM,100
O=C(Nc1c[nH]nc1C(=O)NC1CCNCC1)c1cc(F)cc(F)c1,binding,competition with immobilised ligand,1 µM,100
CN(c1nccc(-c2cnn3ncccc23)n1)C1CC1,binding,,1 µM,100
Cc1cnc(Nc2ccc(C(=O)N3CCC(N4CCCC4)CC3)cc2)nc1-c1cc2ccccc2s1,binding,competition with immobilised ligand,1 µM,51
F[C@@H]1CCN(c2nccc(-c3cnn4ncccc34)n2)C1,binding,,1 µM,100
CCCOc1ccc([C@H]2[C@H](C(=O)O)[C@@H](c3ccc4c(c3)OCO4)CN2CC(=O)Nc2c(CC)cccc2CC)cc1,cell-free assay,competition with immobilised ligand,1 µM,78
COc1ccnn2ncc(-c3ccnc(N(C)C)n3)c12,binding,,1 µM,100
COc1cnc(Nc2cccc(S(N)(=O)=O)c2)nc1N1CCN(c2ccccc2)CC1,binding,competition with immobilised ligand,1 µM,96
CCN1CCN(Cc2ccc(C(=O)Nc3ccc(C)c(Oc4ccc5c(c4)CC(=O)N5)c3)cc2C(F)(F)F)CC1,binding,competition with immobilised ligand,1 µM,76
CN(CCCC(F)(F)F)c1nccc(-c2cnn3ncccc23)n1,binding,,1 µM,85
COc1ncc2cc3ccccc3nc2c1C#N,cell-free assay,competition with immobilised ligand,5 µM,82
CCOC(=O)c1cc2cc(-c3cc(C(=O)NCc4ccc(C(=O)O)cc4)nn3C)ccc2[nH]1,cell-free assay,competition with immobilised ligand,0.1 µM,90
C[C@H]1CCN(c2nccc(-c3cnn4ncccc34)n2)C1,binding,,1 µM,78
Cc1cc(NC(=O)c2cccc(S(F)(F)(F)(F)F)c2)cc(-n2ccn3nc(-c4cccnc4)cc23)c1,cell-free assay,competition with immobilised ligand,1 µM,100
O=C(NCCCN1CCOCC1)c1ccc(Nc2nccc(-c3cc4ccccc4s3)n2)cc1,binding,competition with immobilised ligand,1 µM,71
Cc1cnn2ncc(-c3ccnc(N(C)C)n3)c2c1,binding,,1 µM,83
O=C(NCCCN1CCOCC1)c1ccc(Nc2ncc(Cl)c(-c3ccc(Cl)s3)n2)cc1,binding,competition with immobilised ligand,1 µM,52
N[C@H]1CCN(c2nccc(-c3cnn4ncccc34)n2)C1,binding,,1 µM,83
